Experimental data reported in ChEMBL document CHEMBL5104120, “Morpholine substituted quinazoline derivatives as anticancer agents against MCF-7, A549 and SHSY-5Y cancer cell lines and mechanistic studies” (RSC Med Chem, 2022).

Experiments:
[1] = test system: A549; assay: Antiproliferative activity against human A549 cells assessed as inhibition of cell growth incubated for 48 hrs by MTT assay; assay type: functional, cell-based; conditions: A549, 48 h
Procedure, shortened: (§1)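 Cell lines from NCCS; ~8000 cells/well grown 24 h at 37 °C, 5% CO2, serum-starved 8 h to synchronize, then complete medium restored. Compounds applied at 1, 5, 10 and 25 μM in triplicate for 48 h. MTT added after medium removal, 4 h in dark; formazan dissolved in DMSO, absorbance at 590 nm read as % viability (mean ± S.D.); IC50 in μM.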

[2] = test system: SH-SY5Y; assay: Antiproliferative activity against human SH-SY5Y cells assessed as inhibition of cell growth incubated for 48 hrs by MTT assay; assay type: functional, cell-based; procedure, shortened: as §1
[3] = test system: MCF7; assay: Antiproliferative activity against human MCF7 cells assessed as inhibition of cell growth incubated for 48 hrs by MTT assay; assay type: functional, cell-based; conditions: MCF7, 48 h; procedure, shortened: as §1
[4] = test system: HT-29; assay: Antiproliferative activity against human HT-29 cells assessed as inhibition of cell growth incubated for 72 hrs by SRB assay; assay type: functional, cell-based; conditions: HT-29, 72 h
[5] = test system: MCF7; assay: Antiproliferative activity against human MCF7 cells assessed as inhibition of cell growth incubated for 72 hrs by SRB assay; assay type: functional, cell-based; conditions: MCF7, 72 h
[6] = Cytotoxicity against human HEK293 cells assessed as inhibition of cell growth incubated for 48 hrs by MTT assay; assay type: toxicity, cell-based
[7] = test system: SH-SY5Y; assay: Induction of apoptosis in human SH-SY5Y cells assessed as early apoptotic cells at 10 uM incubated for 48 hrs by AnnexinV staining based cytofluorimetric analysis (reference value: 1.16 %); assay type: functional
Procedure, shortened: (§2)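 SHSY5Y cells grown in 6-well plates and exposed to compounds at 10 μM for 48 h. Cells plus medium centrifuged at 1200 rpm for 5 min, washed in 1× PBS, then incubated with Annexin V/dead cell reagent 30 min at room temperature in dark. Annexin V […] populations quantified on a Muse cytofluorimetric analyzer.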

[8] = test system: SH-SY5Y; assay: Induction of apoptosis in human SH-SY5Y cells assessed as late apoptotic cells at 10 uM incubated for 48 hrs by AnnexinV staining based cytofluorimetric analysis (reference value: 0.24 %); assay type: functional; procedure, shortened: as §2
[9] = test system: SH-SY5Y; assay: Induction of apoptosis in human SH-SY5Y cells assessed as necrotic cells at 10 uM incubated for 48 hrs by AnnexinV staining based cytofluorimetric analysis (reference value: 0 %); assay type: functional; procedure, shortened: as §2
[10] = test system: SH-SY5Y; assay: Cell cycle arrest in human SH-SY5Y cells assessed as cells in G0/G1 phase at 10 uM incubated for 48 hrs by PI staining based flow cytometry analysis (reference value: 53.2 %); assay type: functional
[11] = test system: SH-SY5Y; assay: Induction of apoptosis in human SH-SY5Y cells assessed as viable cells at 10 uM incubated for 48 hrs by AnnexinV staining based cytofluorimetric analysis (reference value: 98.6 %); assay type: functional; conditions: read-out: Activity; procedure, shortened: as §2
[12] = test system: SH-SY5Y; assay: Cell cycle arrest in human SH-SY5Y cells assessed as cells in S phase at 10 uM incubated for 48 hrs by PI staining based flow cytometry analysis (reference value: 16.2 %); assay type: functional
[13] = test system: SH-SY5Y; assay: Cell cycle arrest in human SH-SY5Y cells assessed as cells in G2 phase at 10 uM incubated for 48 hrs by PI staining based flow cytometry analysis (reference value: 31.1 %); assay type: functional
[14] = test system: L1210; assay: Antiproliferative activity against mouse L1210 cells assessed as inhibition of cell growth incubated for 72 hrs by tryphan blue staining; assay type: functional, cell-based; conditions: L1210, 72 h
[15] = test system: HeLa; assay: Antiproliferative activity against human HeLa cells assessed as inhibition of cell growth incubated for 72 hrs by tryphan blue staining; assay type: functional, cell-based
[16] = test system: NIH3T3; assay: Antiproliferative activity against mouse NIH3T3 cells assessed as inhibition of cell growth incubated for 72 hrs by tryphan blue staining; assay type: functional, cell-based; conditions: NIH3T3, 72 h
[17] = test system: B16; assay: Antiproliferative activity against mouse B16 cells assessed as inhibition of cell growth incubated for 72 hrs by tryphan blue staining; assay type: functional, cell-based; conditions: B16, 72 h

Compound	IC50 [1]	IC50 [2]	IC50 [3]	IC50 at 48 h [6]	other results
c1ccc(-c2nc(N3CCOCC3)c3ccccc3n2)cc1	9.47 µM	> 25 µM	> 25 µM	–	–
O=C1Nc2ccc(F)cc2/C1=N/Nc1nc(-c2ccccc2)nc2ccccc12	–	–	–	–	IC50 [4]: 14.3 µM; IC50 [5]: 7.4 µM
FC(F)(F)c1ccc(-c2nc(N3CCOCC3)c3ccccc3n2)cc1	9.83 µM	15.8 µM	6.69 µM	> 25 µM	–
COc1cc(-c2nc(N3CCOCC3)c3ccccc3n2)cc(OC)c1OC	8.55 µM	3.36 µM	3.15 µM	–	Activity [7]: 2.71%; Activity [8]: 77.6%; Activity [9]: 19.2%; Activity [10]: 62.1%; viability at 10 µM [11]: 0.42%; Activity [12]: 14.4%; Activity [13]: 24.3%
Oc1ccc(-c2nc(N3CCOCC3)c3ccccc3n2)cc1	12.5 µM	20.7 µM	5.57 µM	> 25 µM	–
c1ccc2[nH]c(-c3nc(N4CCOCC4)c4ccccc4n3)cc2c1	11.5 µM	14.5 µM	> 25 µM	–	–
CSc1ccc(-c2nc(N3CCOCC3)c3ccccc3n2)cc1	17.7 µM	24.3 µM	10.1 µM	–	–
O=[N+]([O-])c1ccc(-c2nnc3c4cc(Cl)ccc4nc(N4CCOCC4)n23)s1	–	–	–	–	IC50 [14]: 580 nM; IC50 [15]: 6.43 µM; IC50 [16]: 2740 nM; IC50 [17]: 240 nM
COc1ccc(-c2nc(N3CCOCC3)c3ccccc3n2)cc1	20.8 µM	> 25 µM	5.01 µM	> 25 µM	–
N#Cc1ccc(-c2nc(N3CCOCC3)c3ccccc3n2)cc1	11.1 µM	> 25 µM	> 25 µM	–	–
CC(C)c1ccc(-c2nc(N3CCOCC3)c3ccccc3n2)cc1	9.5 µM	15.2 µM	10.5 µM	–	–
Fc1ccccc1-c1nc(N2CCOCC2)c2ccccc2n1	10.8 µM	> 25 µM	> 25 µM	–	–
CN(C)c1ccc(-c2nc(N3CCOCC3)c3ccccc3n2)cc1	10.4 µM	9.54 µM	6.44 µM	> 25 µM	Activity [7]: 2.23%; Activity [8]: 78.2%; Activity [9]: 19%; Activity [10]: 59%; viability at 10 µM [11]: 0.55%; Activity [12]: 15.3%; Activity [13]: 26.2%
Fc1cccc(Cl)c1-c1nc(N2CCOCC2)c2ccccc2n1	17.8 µM	22 µM	> 25 µM	–	–
Cc1ccc(-c2nc(N3CCOCC3)c3ccccc3n2)cc1	18.9 µM	18 µM	4.93 µM	–	–
COc1cc2c(c(OC)c1OC)-c1ccc(OC)c(=O)cc1[C@@H](NC(C)=O)CC2 [COLCHICINE]	5.13 µM	7.89 µM	5.19 µM	> 25 µM	–
